22 compounds from ChEMBL document CHEMBL4020816 can be followed below.

Test [1] addresses T1, Cannabinoid receptor 1 (Homo sapiens, UniProt P21554). Description: Displacement of [3H]CP55940 from recombinant human CB1 receptor expressed in beta-galactosidase expressing CHOK1 cell membranes after 60 mins by scintillation spectrometry.
Test [2] concerns the target T1, Cannabinoid receptor 1. Description: Displacement of [3H]CP55940 from recombinant human CB1 receptor expressed in beta-galactosidase expressing CHOK1 cell membranes assessed as kinetic rate index by measuring ratio of radioligand binding at 30 mins to 240 mins by scintillation spectrometry.
Test [3] addresses T1, Cannabinoid receptor 1. As to the kind of experiment: Antagonist activity at recombinant human CB1 receptor expressed in HEK293 cell membranes assessed as inhibition of CP55940-induced [35S]GTPgammaS binding preincubated for 1 hr followed by CP55940 addition and subsequent incubation with [35S]GTPgammaS measured after 30 mins by scintillation spectrometry. It is filed as functional. The procedure, abridged:
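Antagonism was measured by [35S]GTPγS binding at 30 °C on membranes of HEK-293 cells stably expressing recombinant human CB1.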

T1 sequence (P21554 whole entry): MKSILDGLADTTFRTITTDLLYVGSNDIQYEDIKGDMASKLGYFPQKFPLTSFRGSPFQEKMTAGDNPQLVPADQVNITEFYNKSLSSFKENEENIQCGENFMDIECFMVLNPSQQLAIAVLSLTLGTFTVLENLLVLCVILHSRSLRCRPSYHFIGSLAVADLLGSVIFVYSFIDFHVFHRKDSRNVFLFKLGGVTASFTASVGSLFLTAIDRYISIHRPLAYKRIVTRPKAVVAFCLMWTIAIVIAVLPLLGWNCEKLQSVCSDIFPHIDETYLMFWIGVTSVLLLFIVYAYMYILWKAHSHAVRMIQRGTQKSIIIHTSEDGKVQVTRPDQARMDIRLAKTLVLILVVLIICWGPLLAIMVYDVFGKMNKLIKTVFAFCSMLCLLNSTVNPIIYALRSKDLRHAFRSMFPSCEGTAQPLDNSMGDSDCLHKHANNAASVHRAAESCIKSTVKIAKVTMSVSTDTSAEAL

In the case of `Cc1c(C(=O)N[C@H]2CCC[C@H](O)C2)nc(-c2ccc(Cl)cc2Cl)n1-c1ccc(OS(=O)(=O)CCC(F)(F)F)cc1` (racemic), the Ki at Cannabinoid receptor 1 [1] (read-out: Ki) was 0.1 nM. Besides, the Ratio at Cannabinoid receptor 1 [2] was 0.89. Besides, the IC50 at Cannabinoid receptor 1 [3] (read-out: IC50) stood at 1.1 nM.
As for `Cc1c(C(=O)N[C@H]2CCCC[C@H]2N)nc(-c2ccc(Cl)cc2Cl)n1-c1ccc(OS(=O)(=O)CCC(F)(F)F)cc1` (racemic), at Cannabinoid receptor 1 [1] (read-out: Ki), the Ki was determined as 0.52 nM. The Ratio at Cannabinoid receptor 1 [2] worked out at 0.79. The IC50 on Cannabinoid receptor 1 [3] (read-out: IC50) was 7.1 nM.
Consider `Cc1c(C(=O)N[C@@H]2CCCC[C@@H]2N(C)C)nc(-c2ccc(Cl)cc2Cl)n1-c1ccc(OS(=O)(=O)CCC(F)(F)F)cc1` (racemic), for which, on Cannabinoid receptor 1 [2], the Ratio was found to be 0.74.
Turning to `CCCS(=O)(=O)Oc1ccc(-n2c(-c3ccc(Cl)cc3Cl)nc(C(=O)NN3CCCCC3)c2C)cc1`, on Cannabinoid receptor 1 [1] (read-out: Ki), the Ki was 0.28 nM. In addition, the Ratio at Cannabinoid receptor 1 [2] stood at 0.59. For the same compound, the IC50 at Cannabinoid receptor 1 [3] (read-out: IC50) amounted to 1.8 nM.
With `Cc1c(C(=O)NN2CCCCC2)nc(-c2ccc(Cl)cc2Cl)n1-c1ccc(OCCCC(F)(F)F)cc1`, the Ki on Cannabinoid receptor 1 [1] (read-out: Ki) was 0.32 nM. Also, the Ratio at Cannabinoid receptor 1 [2] stood at 0.8. Moreover, the IC50 at Cannabinoid receptor 1 [3] (read-out: IC50) stood at 1.2 nM.
`Cc1c(C(=O)NN2CCCCC2)nc(-c2ccc(Cl)cc2Cl)n1-c1ccc(OCCC(F)(F)F)cc1`: the Ki at Cannabinoid receptor 1 [1] (read-out: Ki) was found to be 1.26 nM. Besides, at Cannabinoid receptor 1 [2], the Ratio is 0.9. The IC50 on Cannabinoid receptor 1 [3] (read-out: IC50) was 5.6 nM.
On to `CCCCS(=O)(=O)Oc1ccc(-n2c(-c3ccc(Cl)cc3Cl)nc(C(=O)NN3CCCCC3)c2C)cc1`, for which the Ki on Cannabinoid receptor 1 [1] (read-out: Ki) worked out at 0.18 nM. At Cannabinoid receptor 1 [2], the Ratio was found to be 0.77. Also, the IC50 on Cannabinoid receptor 1 [3] (read-out: IC50) worked out at 1.3 nM.
Turning to `Cc1c(C(=O)Nc2ccc(C(F)(F)F)nc2)nc(-c2ccc(Cl)cc2Cl)n1-c1ccc(OS(=O)(=O)CCC(F)(F)F)cc1`, the Ki on Cannabinoid receptor 1 [1] (read-out: Ki) was 0.31 nM. Besides, the Ratio on Cannabinoid receptor 1 [2] is 1.12. Further, the IC50 on Cannabinoid receptor 1 [3] (read-out: IC50) turned out to be 2.2 nM.
Regarding `Cc1c(C(=O)NN2CCCCC2)nc(-c2ccc(Cl)cc2Cl)n1-c1ccc(OS(=O)(=O)CCC(F)(F)F)cc1`, the Ki at Cannabinoid receptor 1 [1] (read-out: Ki) came to 0.11 nM. At Cannabinoid receptor 1 [2], the Ratio was 1.02. The IC50 at Cannabinoid receptor 1 [3] (read-out: IC50) was 1.1 nM.
As to `Cc1c(C(=O)NN2CCCCC2)nc(-c2ccc(Cl)cc2Cl)n1-c1ccc(OS(=O)(=O)CCCC(F)(F)F)cc1`, the Ki on Cannabinoid receptor 1 [1] (read-out: Ki) is 0.062 nM. Besides, the Ratio on Cannabinoid receptor 1 [2] was 0.93. In addition, at Cannabinoid receptor 1 [3] (read-out: IC50), the IC50 came to 1.2 nM.
As to `Cc1c(C(=O)N[C@@H]2CCCC[C@H]2O)nc(-c2ccc(Cl)cc2Cl)n1-c1ccc(OS(=O)(=O)CCC(F)(F)F)cc1`, the Ki at Cannabinoid receptor 1 [1] (read-out: Ki) turned out to be 0.3 nM. Also, on Cannabinoid receptor 1 [2], the Ratio was 0.74. On Cannabinoid receptor 1 [3] (read-out: IC50), the IC50 is 1.7 nM.
`Cc1c(C(=O)NC2CCC(O)CC2)nc(-c2ccc(Cl)cc2Cl)n1-c1ccc(OS(=O)(=O)CCC(F)(F)F)cc1` (mixture of isomers): at Cannabinoid receptor 1 [1] (read-out: Ki), the Ki amounted to 0.37 nM. For the same compound, the Ratio on Cannabinoid receptor 1 [2] is 0.88. Further, the IC50 on Cannabinoid receptor 1 [3] (read-out: IC50) came out at 3.8 nM.
Consider `Cc1c(C(=O)N[C@@H]2CCCC[C@@H]2O)nc(-c2ccc(Cl)cc2Cl)n1-c1ccc(OS(=O)(=O)CCC(F)(F)F)cc1`, for which the Ki is 0.027 nM on Cannabinoid receptor 1 [1] (read-out: Ki) and 0.01 nM on Cannabinoid receptor 1 [1] (read-out: pKi (converted)). The Ratio at Cannabinoid receptor 1 [2] was 1.06. The IC50 on Cannabinoid receptor 1 [3] (read-out: IC50) came out at 1.8 nM.
With `Cc1c(C(=O)NN2CCCCC2)nc(-c2ccc(Cl)cc2Cl)n1-c1ccc(OS(=O)(=O)CCCF)cc1`, the Ki on Cannabinoid receptor 1 [1] (read-out: Ki) was 0.32 nM. Also, the Ratio on Cannabinoid receptor 1 [2] is 0.88. Besides, at Cannabinoid receptor 1 [3] (read-out: IC50), the IC50 worked out at 3.1 nM.
The like results for `Cc1c(C(=O)NN2CCCCC2)nc(-c2ccc(Cl)cc2Cl)n1-c1ccc(OS(=O)(=O)CCC(C)C)cc1` were, in that order, 0.2 nM, 1.02 and 1.3 nM.
As for `Cc1c(C(=O)NN2CCCCC2)nc(-c2ccc(Cl)cc2Cl)n1-c1ccc(OCCCF)cc1`, the Ki at Cannabinoid receptor 1 [1] (read-out: Ki) was 0.34 nM; at Cannabinoid receptor 1 [1] (read-out: pKi (converted)) it was 0.1 nM. Also, at Cannabinoid receptor 1 [2], the Ratio amounted to 1.09. For the same compound, the IC50 on Cannabinoid receptor 1 [3] (read-out: IC50) came to 6 nM.
On to `Cc1c(C(=O)NN2CCCC(O)C2)nc(-c2ccc(Cl)cc2Cl)n1-c1ccc(OS(=O)(=O)CCC(F)(F)F)cc1` (racemic), for which, at Cannabinoid receptor 1 [1] (read-out: Ki), the Ki turned out to be 0.27 nM. Besides, the Ratio on Cannabinoid receptor 1 [2] is 0.71. At Cannabinoid receptor 1 [3] (read-out: IC50), the IC50 was 2.7 nM.
On the same counts, the results for `Cc1c(C(=O)NN2CCCCC2)nc(-c2ccc(Cl)cc2Cl)n1-c1ccc(OS(=O)(=O)CCC(C)(C)C)cc1` are 0.6 nM, 0.73 and 2.4 nM.
For the compound `Cc1c(C(=O)Nc2ccc(C(F)(F)F)cn2)nc(-c2ccc(Cl)cc2Cl)n1-c1ccc(OS(=O)(=O)CCC(F)(F)F)cc1`, on Cannabinoid receptor 1 [1] (read-out: Ki), the Ki is 0.19 nM. The Ratio at Cannabinoid receptor 1 [2] was found to be 1.39. For the same compound, the IC50 at Cannabinoid receptor 1 [3] (read-out: IC50) was 0.61 nM.
As to `Cc1ccc(NC(=O)c2nc(-c3ccc(Cl)cc3Cl)n(-c3ccc(OS(=O)(=O)CCC(F)(F)F)cc3)c2C)nc1`, the Ki on Cannabinoid receptor 1 [1] (read-out: Ki) was 0.14 nM. Also, the Ratio at Cannabinoid receptor 1 [2] was found to be 0.92. In addition, the IC50 on Cannabinoid receptor 1 [3] (read-out: IC50) came to 1.7 nM.
As to `Cc1c(C(=O)Nc2ccc(OC(F)(F)F)cc2)nc(-c2ccc(Cl)cc2Cl)n1-c1ccc(OS(=O)(=O)CCC(F)(F)F)cc1`, the Ki on Cannabinoid receptor 1 [1] (read-out: Ki) is 0.22 nM; at Cannabinoid receptor 1 [1] (read-out: pKi (converted)), 0.501 nM. Also, the Ratio at Cannabinoid receptor 1 [2] came to 1.29. Besides, on Cannabinoid receptor 1 [3] (read-out: IC50), the IC50 was 0.66 nM.
Take `Cc1c(C(=O)Nc2ccc(F)nc2)nc(-c2ccc(Cl)cc2Cl)n1-c1ccc(OS(=O)(=O)CCC(F)(F)F)cc1`: on Cannabinoid receptor 1 [1] (read-out: Ki), the Ki was 0.13 nM. Also, the Ratio at Cannabinoid receptor 1 [2] was found to be 0.7. On Cannabinoid receptor 1 [3] (read-out: pIC50 (converted)), the IC50 is 1.26 nM.
